# Compound activity as filed in PubChem BioAssay.
# Rows were chosen to be rich in hits. Some 5.6% of all compounds tested hit in one or more screens of this group.
# CHOP inh = CHOP inhibition in unfolded protein response; inhibition, % at 10 µM; 220,000 compounds, 3.8% hits; CHO-K1 CHOP-promoter luciferase, tunicamycin-induced, 15-18 h; AID 2732;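 active = compounds that reduced the stress-induced luciferase reporter signal by more than about 70% of percent inhibition, limit read from the data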;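 also: 0% = tunicamycin plus vehicle and 100% = wells without tunicamycin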
# UPR XBP1 act = activators of adaptive arm of unfolded protein response (XBP1) | activation, % at 20 µM | 330,000 compounds, 0.33% hits | CHO-XBP1 luciferase reporter, IRE1-XBP1 UPR activation, luminescence; percent of tunicamycin response, DMSO as zero;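 active = versus positive control, 20 µM dose yields 30% or more activation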;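 also: 100% = tunicamycin at 10 µg/mL and 0% = DMSO only wells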
#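 Assay system: IRE1-XBP1 luciferase reporter CHO line. Input: 1000 cells/well. Buffer or medium: F12 with 10% serum. Doses: 20 µM, 1% DMSO. Times: overnight seeding at 37 °C, 6 h compound treatment at 37 °C. Technique: Steady-Glo luciferase glow luminescence, 10 min after reagent addition.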
# CHOP UPR activ = activators of apoptotic arm of unfolded protein response (CHOP); CHO-CHOP luciferase reporter, UPR activation, luminescence; percent of tunicamycin response over DMSO baseline; activation, % at 10 µM; 330,000 compounds, 0.34% hits;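 active = at 10 µM dose, activation of 40% or more, normalized to positive control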;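 also: 100% = tunicamycin at 10 µg/mL and 0% = DMSO alone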
#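 Assay system: CHO-CHOP cells, stable luciferase reporter of PERK-eIF2a-CHOP signalling / Buffer or medium: F12 plus 10% serum / Compound dosing: one dose, 10 µM in 0.5% DMSO / Times: 6 h compound treatment, 37 °C / Technique: luciferase luminescence / Read-out: % reporter activation, DMSO baseline versus tunicamycin full activation / Benchmarks: tunicamycin and DMSO controls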
# aDG glyco act = alpha-DG glycosylation activation. Pro5-aDG cells, alpha-DG glycosylation AlphaScreen (IIH6); 0% Pro5, 100% B10-LARGE cell signal. activation, % at 10 µM. 360,000 compounds, 0.22% hits;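 active = activation of at least 8% versus controls, or a plate z-score of at least 8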;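 also: Pro5 are CHO cells carrying HIG-tagged alpha-DG that lacks glycosylation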
# MPTP inh = inhibitors of mitochondrial permeability transition pore | isolated mouse mitochondria, Ca2+ swelling absorbance, 30 min | inhibition, % at 10 µM | 360,000 compounds, 1.4% hits;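 active = inhibition of 50% or more, scaled per plate between neutral and stimulator controls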;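 also: 0% = DMSO wells given calcium and 100% = 1 mM EGTA wells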
# GRIN3A LBD mod = modulators (binders) of human NR3A ligand-binding domain | NR3A LBD differential scanning fluorimetry, Tm shift; 0% = protein alone, 100% = glycine-bound protein | Tm shift relative to glycine control, % at 25 µM | 340,000 compounds, 2.5% hits | AID 1259313;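 active = melting temperature shift of at least 10% of the positive control shift, at one fixed dose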
# MPTP counter = mitochondrial membrane potential, counter-screen; shares compounds with MPTP inh; isolated mitochondria, Rhodamine 123 fluorescence; inhibition, % at 10 µM; 5,000 compounds, 78% hits; in the data active = inhibition above about 22%;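 also: 0% = DMSO vehicle and 100% = positive control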
# MPTP abs DR = MPTP inhibition, dose response swelling confirmation. AID 651561. 780 compounds, 58% hits. IC50, µM. shares compounds with MPTP inh. isolated mitochondria swelling, absorbance; in the data active = IC50 below about 20 µM
# MPTP cs DR = counter-screen for mitochondrial permeability transition pore inhibitors, dose response; 780 compounds, 49% hits; AID 651564; isolated mitochondria counterscreen, fluorescence read-out; IC50, µM; shares compounds with MPTP inh; in the data active = IC50 below about 80 µM
# Numbers without * were called inactive; i = inactive; / = no result shown.
SMILES,CHOP inh,UPR XBP1 act,CHOP UPR activ,aDG glyco act,MPTP inh,GRIN3A LBD mod,MPTP counter,others
CN1\C(=C/C=C/C=C/C=[N+](C)C)C(C)(C)c2ccccc21,55,/,/,1,112*,-364,59*,
O=C(COC(=O)Cc1ccc(Br)cc1)NC1CCCCCC1,20,0,-1,0,1,0,/,
Fc1ccc(NC(=S)Nc2ccccc2OC(F)F)cc1Cl,8,-1,-3,0,100*,5,76*,
COCC(=O)O[C@]1(CCN(C)CCCc2nc3ccccc3[nH]2)CCc2cc(F)ccc2[C@@H]1C(C)C,26,1,4,1,93*,-3,-13,
COc1cc(-c2coc3c(C(=O)NCc4ccc(OC)c(OC)c4)cccc23)ccc1O,/,/,/,1,73*,/,58*,
COc1cccc(N(C(=O)Cn2nnc(-c3ccc(C)o3)n2)C(C(=O)NC2CCCC2)c2ccncc2)c1 (stereo unspecified),/,-4,2,0,4,-1,/,
O=C(Nc1ccc(Cl)cc1)NC1CCCC1Cc1ccco1 (stereo unspecified),-7,-1,2,1,103*,-3,88*,
COc1cccc(OCCn2cc(C(C)=O)c3ccccc32)c1,/,-1,3,1,61*,1,56*,
N#C/C(=C\c1ccc(O)cc1)c1nc2ccccc2o1,-21,5,4,0,87*,8,90*,
CCOC(=O)CNc1nc(Cl)nc(Nc2ccc(Cl)cc2)n1,25,-1,0,0,2,0,/,
CSc1ccc(NC(=O)NCCCN2CCN(c3ccccc3F)CC2)cc1,20,-3,5,3,62*,-4,0,MPTP abs DR=i;MPTP cs DR=29*
CC1(C(=O)Nc2ccccc2)CCN1C(=O)Cc1ccc(-c2ccccc2)cc1 (stereo unspecified),/,/,/,1,8,/,/,
Nc1ccc(S(=O)(=O)Nc2nccc(/C=C/c3cccc(Br)c3)n2)cc1,/,-4,-1,0,0,4,/,
Cc1cc(=O)[nH]c2c1cnn2C(C)c1ccccc1 (stereo unspecified),/,-1,2,0,-1,-2,/,
Cc1cc2oc3ccc(NCCCn4ccnc4)cc3c(=O)c2cc1C,/,6,2,1,58*,-8,-2,
CC(=O)c1cccc(N(CC(=O)NC2CCCCC2)C(=O)Cn2nnc(-c3ccccc3)n2)c1,/,-3,2,0,1,-1,/,
O=C(CN1C(=O)C2CC=CCC2C1=O)Nc1ccc(F)cc1F (stereo unspecified),/,-4,1,0,0,-1,/,
Cc1nn(Cc2ccc([N+](=O)[O-])cc2)c(=O)n1N(C)c1ncc(C(F)(F)F)cc1Cl,59,2,3,0,-4,1,/,
Cc1c(Cl)cccc1NC(=S)NCCC(c1ccccc1)c1ccccc1,1,-5,2,2,62*,-7,87*,
COC(=O)c1ccccc1NC(=O)COC(=O)Cc1ccc(S(=O)(=O)N2CCOCC2)s1,/,/,/,0,0,0,/,
O=C(Nc1ccccn1)C(=O)Nc1ccccn1,-8,-2,0,0,1,-4,/,
CC1(C2(O)CCCCC2)NCCc2ccccc21 (stereo unspecified),/,-3,0,0,0,-2,/,
CCCC(C)NC(=O)COc1ccc(Sc2ccc(OCC(=O)NC(C)CCC)cc2)cc1 (stereo unspecified),57,1,-2,3,78*,4,34*,
O=C(Nc1ccc(Oc2ccccc2)cc1)c1csc([C@H]2C[C@H](O)[C@@H](CO)O2)n1,/,/,/,0,81*,/,74*,
Cc1ccc(C(=O)NC(=S)N(C)C2CCCCC2)cc1,/,-1,5,0,-2,-1,/,
CCCC(C(=O)NNC(=O)c1cc(C)oc1C)c1ccccc1 (stereo unspecified),/,-3,-2,0,0,-1,/,
Cc1cccc(-c2noc(CNC(=O)Nc3ccc(F)cc3)n2)c1,5,-4,-2,0,59*,-3,71*,
